AI-2 QS mod – modulators of Vibrio harveyi AI-2 quorum sensing system. activity change, % at 7.5 µM. actives 0.4% (n = 300,000). Vibrio harveyi JMH597 AI-2 luminescence/OD600 ratio, 9 h; active compounds read low; strain lacks LuxN and CqsS sensors; 0 = neutral-control median; in the data active = activity change below about -75%, passing the limit was not always enough;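 also: luminescence divided by OD600 gain over 9 h not by final OD600 alone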
Tb MetRS inh – Trypanosoma brucei MetRS inhibition | AID 624268 | actives 0.4% (n = 360,000) | inhibition, % at 11.9 µM | purified T. brucei MetRS, ATP depletion, Kinase-Glo luminescence;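 active = inhibition above a per-plate cutoff of the control wells' mean inhibition plus 3 SD, cut at about 5.5% in these data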
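Measured by: Kinase-Glo luciferase luminescence reporting remaining unconsumed ATP. Material: purified T. brucei MetRS enzyme. Doses: 11.9 µM compound single dose, 0.9% DMSO. Medium: HEPES buffer containing pyrophosphatase, BSA, spermine, DTT. Times: 15 min preincubation, 2 h reaction, all 25 °C. Reagent: methionine, ATP and bulk E. coli tRNA.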
MsrA inhibitor – inhibitors of bovine MsrA; AID 651718; inhibition, % at 15.5 µM; actives 0.75% (n = 360,000); purified bovine MsrA, absorbance read-out
m5-HT2A agonist – mouse HTR2A agonism via beta-arrestin recruitment | P35363 | actives 0.66% (n = 360,000) | activation, % at 7.6 µM | AID 624169 | CHO-K1 mHTR2A beta-arrestin complementation, luminescence; percent of 30 µM serotonin response;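 active = activation above a run cutoff, the mean activation of all tested compounds plus 3 SD, cut at about 14% in these data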
AHR act – human AHR activation. AHR-responsive luciferase reporter cells, luminescence. activation, % at 5 µM. actives 2.5% (n = 320,000); in the data active = activation above about 47%
Target sequence (P35869 whole entry, looked up): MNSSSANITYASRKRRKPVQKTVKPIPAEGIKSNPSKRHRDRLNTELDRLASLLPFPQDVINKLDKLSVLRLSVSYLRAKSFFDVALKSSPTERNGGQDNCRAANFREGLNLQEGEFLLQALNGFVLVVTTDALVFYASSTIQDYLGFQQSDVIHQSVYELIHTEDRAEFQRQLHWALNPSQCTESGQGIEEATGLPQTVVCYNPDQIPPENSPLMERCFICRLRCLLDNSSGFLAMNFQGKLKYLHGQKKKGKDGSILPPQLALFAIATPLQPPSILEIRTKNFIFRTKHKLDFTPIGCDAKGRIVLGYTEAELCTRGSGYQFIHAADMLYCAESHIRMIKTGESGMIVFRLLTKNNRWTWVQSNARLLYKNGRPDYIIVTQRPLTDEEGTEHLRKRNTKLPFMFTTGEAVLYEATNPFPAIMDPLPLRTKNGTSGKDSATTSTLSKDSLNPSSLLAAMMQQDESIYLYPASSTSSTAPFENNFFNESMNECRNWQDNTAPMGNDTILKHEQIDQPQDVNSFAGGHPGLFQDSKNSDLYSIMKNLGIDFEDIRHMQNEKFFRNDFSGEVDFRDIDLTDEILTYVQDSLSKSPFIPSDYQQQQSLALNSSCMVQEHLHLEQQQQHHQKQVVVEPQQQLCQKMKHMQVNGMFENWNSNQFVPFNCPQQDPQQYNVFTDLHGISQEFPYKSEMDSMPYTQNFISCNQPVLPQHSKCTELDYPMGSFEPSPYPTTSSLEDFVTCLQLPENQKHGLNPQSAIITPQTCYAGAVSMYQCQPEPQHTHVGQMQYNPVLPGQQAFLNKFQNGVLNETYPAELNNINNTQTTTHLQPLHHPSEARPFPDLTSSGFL
bovine MsrA act – activates bovine MsrA enzyme. purified bovine MsrA, absorbance read-out. actives 0.3% (n = 360,000). activation, % at 10.6 µM; in the data active = activation above about 7.5%
MsrA conf – confirmation of bovine MsrA inhibitors | shares compounds with MsrA inhibitor | purified bovine MsrA, absorbance read-out | inhibition, % at 15.5 µM | actives 41% (n = 2,300) | AID 651822;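 also: coupled to thioredoxin reductase with NADPH and selenocystamine and DMSO as substrate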
Large screens that a line does not name were inactive (follow-up assays come after a bar, where shown). Compounds with a hit are over-represented: about 4.4% of the library has one in this group of screens. Rule as the data show it, unless noted: active = inhibition above about 4.5%; inactive = the rest.

CCOC(=O)CN1CCCc2nc(C)c(C)cc21	none (no result: AI-2 QS mod, Tb MetRS inh, m5-HT2A agonist, AHR act, bovine MsrA act)
COc1cc2c(cc1OC)C(=S)NC1(CCCC1)C2	MsrA inhibitor 6.1 | MsrA conf inactive
Cc1cc(N)ccc1N1CCCC1	none (no result: MsrA inhibitor)
COc1ncccc1C(=O)N1CCCC(C(=O)Nc2cccc(-c3ccc(F)cc3)c2)C1 (centres undefined)	none (no result: AI-2 QS mod, AHR act)
CCOC(=O)N1CCC(Nc2c(NCCN3CCN(Cc4ccccc4)CC3)c(=O)c2=O)CC1	none (no result: MsrA inhibitor)
Cc1cccc(C(=O)Nc2ccc(C(=O)N/N=C/c3ccc(C)o3)cc2)c1	MsrA inhibitor 6.4 | MsrA conf inactive
CC(=O)c1ccc(Nc2ccc([N+](=O)[O-])c3nonc23)cc1	MsrA inhibitor 7.0 | MsrA conf inactive
CC1(C(=O)NCc2ccc3c(c2)OCO3)CCN1C(=O)Cc1ccc(Cl)cc1Cl (centres undefined)	none (no result: AI-2 QS mod, AHR act)
COc1cc(/C=N/NC(=O)c2cc(-c3cccs3)nc3ccccc23)ccc1O	MsrA inhibitor 4.9 | MsrA conf inactive
COc1ccc(C(=O)Nc2ccc3c(c2)OCO3)cc1S(=O)(=O)N1CCOCC1	none (no result: AI-2 QS mod, AHR act)
COc1ccc(-c2cc3ccc(OCC(N)=O)cc3oc2=O)cc1OC	MsrA inhibitor 5.6 | MsrA conf inactive
C=CCn1c(SCC(=O)Nc2cc(OC)c(NC(=O)c3ccco3)cc2OC)nnc1-c1ccncc1	MsrA inhibitor 4.7 | MsrA conf inactive
CCc1cc(C(=O)Cc2nc3ccccc3[nH]2)c(O)cc1O	MsrA inhibitor 5.0 | MsrA conf inactive
CC(C)(C)c1cc(-c2ccco2)c(C#N)c(SCC#N)n1	MsrA inhibitor 9.2 | MsrA conf 5.2
CCN(CC)c1ccc(C=Nc2ccc(C)cc2)c(O)c1	MsrA inhibitor 6.9 | MsrA conf 6.3
CCOC(=O)C1CCN(C(=O)C(CCSC)NC(=O)c2ccccc2OC)CC1 (centres undefined)	none (no result: AI-2 QS mod)
CCOC(=O)c1ccccc1NC(=O)Cc1ccc(S(=O)(=O)N2CCCC2)s1	none (no result: AI-2 QS mod)
O=c1oc2ccc([N+](=O)[O-])cc2c(N2CCOCC2)c1[N+](=O)[O-]	MsrA inhibitor 5.1 (no result: Tb MetRS inh, m5-HT2A agonist, bovine MsrA act) | MsrA conf inactive
COCCn1c(C)cc(C(=O)COc2nc3ccccc3nc2C)c1C	MsrA inhibitor 4.8 | MsrA conf inactive
C=CCn1c(SCC(=O)Nc2ccc(NC(=O)c3ccco3)c(OC)c2)nnc1-c1ccncc1	none
O=C(COC(=O)c1cccc(S(=O)(=O)N2CCCC2)c1)Nc1cccc(Br)c1	none (no result: AI-2 QS mod, AHR act)
CCC(C)Cn1cnc2c(Sc3c([N+](=O)[O-])ncn3C)nc(N)nc21 (centres undefined)	MsrA inhibitor 4.9 (no result: AI-2 QS mod, AHR act) | MsrA conf 4.9
Cc1ccc(NC(=O)C2CCCO2)cc1[N+](=O)[O-] (centres undefined)	MsrA inhibitor 39 | MsrA conf 8.4
Cc1cccc(/C=C/c2nc3ccccc3c(=O)[nH]2)c1	none
C/C(=N\Nc1ccc(S(N)(=O)=O)cc1[N+](=O)[O-])c1ccco1	MsrA inhibitor 9.2 | MsrA conf 5.4
COc1cc(C)nc(N(Cc2ccccc2)S(=O)(=O)c2ccc(C)cc2)n1	none
Cc1cc(N2CCCC2)c(C)cc1C=O	MsrA inhibitor 5.1 | MsrA conf inactive
Cc1cccn2c(=O)nc(SCC(=O)NCc3ccc(F)cc3)nc12	none
O=Cc1ccc(N2CCCC2)c([N+](=O)[O-])c1	MsrA inhibitor 6.7 | MsrA conf 4.8
COCCCN1C(=O)C(=O)/C(=C(/O)c2ccc(OC)cc2C)C1c1cccnc1 (centres undefined)	MsrA inhibitor 4.8 | MsrA conf inactive
NS(=O)(=O)c1ccc(N/N=C/c2ccc(O)c(O)c2O)c([N+](=O)[O-])c1	none (no result: AI-2 QS mod, AHR act)
O=C(NCc1ccc(Cl)cc1)c1cc(S(=O)(=O)N2CCCCC2)c[nH]1	none
COc1ccc(C2=CC3=C(Br)C(=O)C(C)(O)C(=O)C3=CO2)cc1 (centres undefined)	none (no result: MsrA inhibitor)
Cc1ccccc1-n1c(SCc2cccc(F)c2)nc2[nH]ncc2c1=O	MsrA inhibitor 7.2 | MsrA conf 8.0
O=C(NC1=C(NC2CCS(=O)(=O)C2)C(=O)c2ccccc2C1=O)c1ccccc1 (centres undefined)	MsrA inhibitor 5.0 | MsrA conf inactive
COc1cccc(NC(=O)CN(C)C(=O)c2ccc3[nH]c4c(c3c2)CC(C)CC4)c1 (centres undefined)	none (no result: AI-2 QS mod, AHR act)
CCC1CCCCN1C(=S)NN=C(C)c1ccccn1 (centres undefined)	none (no result: AI-2 QS mod, Tb MetRS inh, m5-HT2A agonist, AHR act, bovine MsrA act)
O=c1oc2ccccc2c2c1ccc1ccccc12	MsrA inhibitor 6.2 (no result: AI-2 QS mod, AHR act) | MsrA conf 5.0
COc1ccc(/C=C(/C#N)C(=O)Nc2ccc(C)cc2C)cc1C(=O)O	MsrA inhibitor 7.0 | MsrA conf 6.1
CCOC(=O)c1cccc(-n2cccc2/C=C2\NC(=O)N(CC(=O)O)C2=O)c1	MsrA inhibitor 5.0 (no result: AI-2 QS mod) | MsrA conf inactive
CCOC(=O)C(=NO)C1=CSC2=NNC(C)(C)N12	none (no result: AI-2 QS mod, AHR act)
CCCc1cc(=O)oc2c3c(cc(OCC(=O)N4CCC(C(=O)O)CC4)c12)OC(C)(C)CC3	MsrA inhibitor 5.0 (no result: AI-2 QS mod, AHR act) | MsrA conf inactive
CCC(=O)Nc1ccc(C(=O)OCc2ccc(Cl)c(Cl)c2)cc1	none
COc1ccc(/C=C(/C#N)C(=O)Nc2ccccc2C)cc1C(=O)O	MsrA inhibitor 5.6 | MsrA conf inactive
Cc1[nH]c2ccccc2c1N=Nc1c(C)n(C)n(-c2ccccc2)c1=O	none
CN(C)/N=C/c1ccc(P(c2ccc(/C=N/N(C)C)o2)c2ccc(/C=N/N(C)C)o2)o1	MsrA inhibitor 5.4 | MsrA conf inactive
CCCNC(=O)C(Cc1ccccc1)NC(=O)c1ccc(C(F)(F)F)cc1 (centres undefined)	none (no result: AI-2 QS mod)
COc1ccc(/C(O)=C(\C#N)c2nc3ccccc3n2C)cc1OC	MsrA inhibitor 6.9 | MsrA conf 6.0
Cc1nc2ccccn2c(=O)c1NC(=O)c1ccco1	MsrA inhibitor 4.8 (no result: AI-2 QS mod, AHR act) | MsrA conf inactive
COc1ccc2cc(-c3nc4ccccc4n3C)c(=O)oc2c1	MsrA inhibitor 4.9 | MsrA conf inactive
NS(=O)(=O)c1ccc(Nc2ccccc2)c([N+](=O)[O-])c1	MsrA inhibitor 4.9 | MsrA conf inactive
COc1cc(C2C(C(=O)c3ccco3)=C(O)C(=O)N2CCc2ccccc2)ccc1O (centres undefined)	none
COc1ccc(/C=C/C2=NNC(=O)CC2)cc1	MsrA inhibitor 5.5 | MsrA conf 4.7

Assay outcomes: PubChem BioAssay, several laboratories
